A value given as a limit tells only on which side of the number the result lay.

A word on the IC50: it is the concentration that inhibits the measured activity by half. A higher IC50 goes with lower potency.

Experiment [1] has as its target Receptor tyrosine-protein kinase erbB-2 (Homo sapiens, UniProt P04626). In words: Inhibition of HER2 (unknown origin) after 10 mins.
Experiment [2] in a line: cells. The experiment is classed as functional, cell-based. The settings on record: Homo sapiens, Calu-3, 72 h.
For experiment [3], the system named is A-431. The experiment is described as follows: cells. The experiment is classed as functional, cell-based. The settings on record: Homo sapiens, A-431, 72 h.
Experiment [4] relates to BT-474. The experiment is described as follows: cells. It counts as functional, cell-based. The settings on record: Homo sapiens, BT-474, 72 h.
Experiment [5] has as its system NCI-H1975. The experiment is described as follows: cells. It counts as functional, cell-based. The settings on record: Homo sapiens, NCI-H1975, 72 h.
The test system of experiment [6] is NCI-N87. The experiment is described as follows: cells. It counts as functional, cell-based. The settings on record: Homo sapiens, NCI-N87, 72 h.
Experiment [7] deals with T1, Epidermal growth factor receptor (Homo sapiens, UniProt P00533).
T1 sequence (P00533 whole entry): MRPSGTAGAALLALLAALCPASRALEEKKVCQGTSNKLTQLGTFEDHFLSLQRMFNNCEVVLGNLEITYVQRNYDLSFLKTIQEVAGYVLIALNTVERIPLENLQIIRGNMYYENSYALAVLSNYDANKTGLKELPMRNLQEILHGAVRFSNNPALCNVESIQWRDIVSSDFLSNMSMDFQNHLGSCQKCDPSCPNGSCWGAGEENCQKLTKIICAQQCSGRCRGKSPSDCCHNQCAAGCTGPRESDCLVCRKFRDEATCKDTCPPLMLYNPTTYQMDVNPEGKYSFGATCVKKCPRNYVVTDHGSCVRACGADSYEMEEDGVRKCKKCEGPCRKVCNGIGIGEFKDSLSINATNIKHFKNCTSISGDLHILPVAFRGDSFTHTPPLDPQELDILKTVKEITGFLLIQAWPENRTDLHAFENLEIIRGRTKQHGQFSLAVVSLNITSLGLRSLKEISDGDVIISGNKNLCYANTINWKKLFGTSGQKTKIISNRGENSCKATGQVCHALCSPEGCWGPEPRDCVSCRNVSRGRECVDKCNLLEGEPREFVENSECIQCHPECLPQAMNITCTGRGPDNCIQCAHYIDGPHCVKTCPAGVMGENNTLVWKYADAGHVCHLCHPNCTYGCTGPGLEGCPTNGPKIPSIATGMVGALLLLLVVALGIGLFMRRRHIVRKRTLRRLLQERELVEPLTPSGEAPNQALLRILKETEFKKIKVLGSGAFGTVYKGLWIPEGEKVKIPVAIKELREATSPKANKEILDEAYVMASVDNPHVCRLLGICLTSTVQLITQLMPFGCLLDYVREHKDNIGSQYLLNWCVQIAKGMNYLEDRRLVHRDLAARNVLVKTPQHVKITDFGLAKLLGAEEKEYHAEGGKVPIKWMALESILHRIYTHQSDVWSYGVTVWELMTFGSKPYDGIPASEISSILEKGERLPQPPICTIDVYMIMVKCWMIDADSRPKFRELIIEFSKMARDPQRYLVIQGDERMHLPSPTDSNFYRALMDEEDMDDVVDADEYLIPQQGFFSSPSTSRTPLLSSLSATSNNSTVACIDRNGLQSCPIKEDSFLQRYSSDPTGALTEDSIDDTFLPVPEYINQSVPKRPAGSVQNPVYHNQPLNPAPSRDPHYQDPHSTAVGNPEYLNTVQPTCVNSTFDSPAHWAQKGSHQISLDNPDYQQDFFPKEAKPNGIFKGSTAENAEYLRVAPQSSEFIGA
Experiment [8] deals with T1, Epidermal growth factor receptor. It counts as cell-based, KB.
Experiment [9] concerns NCI-H1975. The experiment is described as follows: Ratio of gefitinib IC50 to compound IC50 for human NCI-H1975 cells. It counts as functional. Put shortly: (§1)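 MTT growth assay: cells in ATCC-recommended medium with 10% FBS, seeded at 5.0 × 10³ cells/well, adhered overnight at 37 °C, 5% CO₂. Compound added, then 72 h incubation. MTT added for 4 h. Absorbance read at 550 nm, corrected at 690 nm. IC₅₀ from nonlinear regression of concentration–response data. Ratio is the reference-drug IC₅₀ over the compound IC₅₀ from this assay.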

Experiment [10] deals with Calu-3. The experiment is described as follows: Ratio of gefitinib IC50 to compound IC50 for human Calu3 cells. The experiment is classed as functional. The essentials:
as §1

Experiment [11] has as its system BT-474. In words: Ratio of gefitinib IC50 to compound IC50 for human BT474 cells. It counts as functional. The essentials:
as §1

For experiment [12], the system named is A-431. The experiment is described as follows: Ratio of gefitinib IC50 to compound IC50 for human A431 cells. It counts as functional. Put shortly: as §1
In experiment [13] the test system is NCI-H1975. In words: Ratio of erlotinib IC50 to compound IC50 for human NCI-H1975 cells. It counts as functional. Put shortly:
as §1

Experiment [14] has as its system NCI-N87. The experiment is described as follows: Ratio of gefitinib IC50 to compound IC50 for human NCI-N87 cells. The experiment is classed as functional. The essentials: as §1
The test system of experiment [15] is Calu-3. In words: Ratio of erlotinib IC50 to compound IC50 for human Calu3 cells. It counts as functional. Put shortly:
as §1

Experiment [16] concerns A-431. In words: Ratio of erlotinib IC50 to compound IC50 for human A431 cells. The experiment is classed as functional. The essentials: as §1
In experiment [17] the test system is BT-474. The experiment is described as follows: Ratio of erlotinib IC50 to compound IC50 for human BT474 cells. It counts as functional. The essentials: as §1
Experiment [18] deals with NCI-N87. In words: Ratio of erlotinib IC50 to compound IC50 for human NCI-N87 cells. The experiment is classed as functional. Put shortly:
as §1

Sequence of Receptor tyrosine-protein kinase erbB-2 (P04626 whole entry): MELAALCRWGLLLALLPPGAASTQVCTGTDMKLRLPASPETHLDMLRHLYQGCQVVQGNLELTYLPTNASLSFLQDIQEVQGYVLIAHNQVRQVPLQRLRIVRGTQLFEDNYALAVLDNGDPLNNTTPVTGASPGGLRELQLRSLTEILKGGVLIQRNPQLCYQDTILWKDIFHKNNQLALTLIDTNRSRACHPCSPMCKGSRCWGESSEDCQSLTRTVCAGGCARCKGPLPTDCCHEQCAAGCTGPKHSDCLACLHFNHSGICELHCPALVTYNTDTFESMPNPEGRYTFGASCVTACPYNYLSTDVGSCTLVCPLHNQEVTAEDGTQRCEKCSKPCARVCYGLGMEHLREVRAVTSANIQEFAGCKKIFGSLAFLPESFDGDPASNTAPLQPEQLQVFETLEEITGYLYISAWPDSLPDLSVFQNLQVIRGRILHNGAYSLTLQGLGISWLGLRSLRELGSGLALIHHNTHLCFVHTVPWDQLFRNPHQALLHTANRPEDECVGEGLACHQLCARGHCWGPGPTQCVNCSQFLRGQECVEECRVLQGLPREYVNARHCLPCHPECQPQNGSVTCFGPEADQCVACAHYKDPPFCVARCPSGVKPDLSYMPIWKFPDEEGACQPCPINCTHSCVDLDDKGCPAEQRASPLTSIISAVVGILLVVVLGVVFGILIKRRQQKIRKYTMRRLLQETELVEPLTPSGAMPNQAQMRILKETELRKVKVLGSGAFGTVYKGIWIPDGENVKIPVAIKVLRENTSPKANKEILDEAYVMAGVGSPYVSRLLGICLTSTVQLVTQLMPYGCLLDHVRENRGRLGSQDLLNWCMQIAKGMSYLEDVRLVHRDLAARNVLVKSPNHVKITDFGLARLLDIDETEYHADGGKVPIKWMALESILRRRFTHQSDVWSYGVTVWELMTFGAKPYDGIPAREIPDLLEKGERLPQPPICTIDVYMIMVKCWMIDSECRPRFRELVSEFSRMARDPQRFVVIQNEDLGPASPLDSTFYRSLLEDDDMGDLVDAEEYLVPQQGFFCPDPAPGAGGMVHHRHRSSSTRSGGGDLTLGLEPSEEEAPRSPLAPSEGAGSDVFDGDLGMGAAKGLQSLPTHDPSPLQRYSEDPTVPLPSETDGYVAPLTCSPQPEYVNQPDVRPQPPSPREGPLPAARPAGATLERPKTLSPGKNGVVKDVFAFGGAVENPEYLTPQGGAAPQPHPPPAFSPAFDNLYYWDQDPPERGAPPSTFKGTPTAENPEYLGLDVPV

On to `C#Cc1cccc(Nc2ncnc3cc4c(cc23)N(C(=O)/C=C/CN2CCCCC2C)CCO4)c1` (stereo not given), for which the concentration for half-maximal inhibition (IC50) in experiment [1] came out at 290 nM; in experiment [2], 950 nM; in [3] it was 690 nM; in experiment [4] it was 1150 nM; in experiment [5], 1230 nM; in experiment [6] it was 270 nM.
Turning to `C#Cc1cccc(Nc2ncnc3cc4c(cc23)N(C(=O)/C=C/CN(CC)CC)CCO4)c1`, the IC50 stood at 250 nM in experiment [1]; 5 nM in experiment [7]; 42 nM in experiment [8]; 350 nM in [2]; 190 nM in experiment [3]; 550 nM in experiment [4]. Further, the 50% inhibitory concentration (IC50) worked out at 680 nM in experiment [5] and 150 nM in experiment [6].
As for `C#Cc1cccc(Nc2ncnc3cc4c(cc23)N(C(=O)/C=C/CN2CCCCC2)CCO4)c1`, the IC50 in experiment [1] was 290 nM; in experiment [7], 4 nM; in experiment [8] it was 42 nM; in experiment [2] it was 550 nM; in experiment [3] it was 340 nM; in [4] it was 870 nM. The IC50 in [5] turned out to be 870 nM; in [6], 160 nM.
With `C#Cc1cccc(Nc2ncnc3cc4c(cc23)N(C(=O)/C=C/CN2CCN(C)CC2)CCO4)c1`, the IC50 in experiment [1] was found to be 1110 nM; in experiment [7], 16 nM; in experiment [8] it was 780 nM; in experiment [2] it was 2060 nM; in experiment [3], 480 nM; in experiment [4], 1330 nM. For the same compound, the IC50 in experiment [5] is 1460 nM; in experiment [6], 220 nM.
In the case of `C#Cc1cccc(Nc2ncnc3cc4c(cc23)N(C(=O)/C=C/CN(C)C)CCO4)c1`, the IC50 in [1] came out at 250 nM; in experiment [7] it was 3 nM; in experiment [8] it was 46 nM; in [2], 140 nM; in [3] it was 230 nM; in experiment [4], 240 nM. For the same compound, the IC50 in [5] came out at 300 nM; in experiment [6] it was 46 nM. Besides, the “Ratio IC50” value worked out at 33 in experiment [9]; 7.1 in experiment [10]; 1.5 in experiment [11]; 2.4 in experiment [12]; 18 in experiment [13]; 22 in experiment [14]. Further, the Ratio IC50 was 6.6 in experiment [15], 3.3 in experiment [16], over 42 in experiment [17] and over 210 in experiment [18].
For `C#Cc1cccc(Nc2ncnc3cc4c(cc23)N(C(=O)/C=C/CN2CCOCC2)CCCO4)c1`, the IC50 in experiment [8], in experiment [2], in experiment [3], in experiment [4], in experiment [5] and in experiment [6] was over 10000 nM in each case.
As for `C#Cc1cccc(Nc2ncnc3cc4c(cc23)N(C(=O)/C=C/CN2CCN(C)CC2)CCCO4)c1`, the IC50 in experiment [8], in experiment [2], in experiment [3], in experiment [4], in experiment [5] and in experiment [6] was over 10000 nM each time.
For `C#Cc1cccc(Nc2ncnc3cc4c(cc23)N(C(=O)/C=C/CN2CCC(C)CC2)CCCO4)c1`, the IC50 in [8], in [2], in experiment [3], in experiment [4], in [5] and in [6] was over 10000 nM each time.
As to `C#Cc1cccc(Nc2ncnc3cc4c(cc23)N(C(=O)/C=C/CN2CCCCC2C)CCCO4)c1` (stereo not given), the IC50 in experiment [8], in [2], in experiment [3], in experiment [4], in experiment [5] and in [6] was over 10000 nM throughout.
For the compound `C#Cc1cccc(Nc2ncnc3cc4c(cc23)N(C(=O)/C=C/CN2CCCCC2)CCCO4)c1`, the IC50 in experiment [8] is over 10000 nM; in experiment [2], over 10000 nM; in [3], over 10000 nM; in [4], over 10000 nM; in experiment [5], 8590 nM; in experiment [6], over 10000 nM.
As to `C#Cc1cccc(Nc2ncnc3cc4c(cc23)N(C(=O)/C=C/CN2CCCC2)CCCO4)c1`, the IC50 was over 10000 nM in experiment [8]; over 10000 nM in [2]; 1820 nM in experiment [3]; over 10000 nM in experiment [4]; 1740 nM in experiment [5]; over 10000 nM in [6].
Regarding `C#Cc1cccc(Nc2ncnc3cc4c(cc23)N(C(=O)/C=C/CN(CC)CC)CCCO4)c1`, the IC50 in experiment [8] is over 10000 nM; in [2], over 10000 nM; in [3] it was 2160 nM; in [4], over 10000 nM; in experiment [5] it was over 10000 nM; in experiment [6] it was over 10000 nM.
`C#Cc1cccc(Nc2ncnc3cc4c(cc23)N(C(=O)/C=C/CN(C)C)CCCO4)c1`: the IC50 in experiment [8] is over 10000 nM; in [2], over 10000 nM; in experiment [3] it was 1750 nM; in experiment [4], over 10000 nM; in experiment [5], 1860 nM; in experiment [6] it was over 10000 nM.
Turning to `C#Cc1cccc(Nc2ncnc3cc4c(cc23)N(C(=O)/C=C/CN2CCOCC2)CCO4)c1`, the IC50 in [1] came out at 930 nM; in [7] it was 12 nM; in experiment [8] it was 640 nM; in experiment [2] it was 1010 nM; in experiment [3], 530 nM; in [4], 1390 nM. Also, the figures for the IC50 in experiment [5] and in experiment [6] were 770 nM and 600 nM, respectively.
For `C#Cc1cccc(Nc2ncnc3cc4c(cc23)N(C(=O)/C=C/CN2CCCC2)CCO4)c1`, the IC50 in [1] was 230 nM; in [7], 3 nM; in [8], 60 nM; in experiment [2], 710 nM; in experiment [3] it was 110 nM; in [4], 330 nM. The IC50 in experiment [5] stood at 320 nM; in [6] it was 120 nM.
`C#Cc1cccc(Nc2ncnc3cc4c(cc23)N(C(=O)/C=C/CN2CCC(C)CC2)CCO4)c1`: the IC50 in experiment [1] turned out to be 330 nM; in [7], 5 nM; in [8] it was 82 nM; in [2], 1670 nM; in experiment [3], 400 nM; in [4], 1380 nM. Moreover, the figures for the IC50 in experiment [5] and in [6] were 890 nM and 250 nM, respectively.

These data come from ChEMBL document CHEMBL3112407 (Bioorg Med Chem Lett, 2014).
